The source made the active and inactive calls. The rule behind the calls is not given here.
Columns and labels:
[1] = biological target: Beta-secretase 1 (Mus musculus) (UniProt P56818); test: Inhibition of BACE1 in mouse N2a695 cells assessed as reduction in Abeta40 production transfected with human APP-C99 at 10 uM incubated for 5 hrs by ELISA; format: cell-based
How it was run: (§1)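 N2a cells transfected with human APP-FL or APP-C99 treated with compounds at 10 μM. Aβ40 and Aβ42 in supernatants measured by ELISA; controls were BACE inhibitor MK8931 0.5 μM and γ-secretase inhibitor DAPT 1 μM.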

[2] = Cytotoxicity against mouse N2a695 cells assessed as reduction in cell viability at 10 uM incubated for 24 hrs by MTT assay; format: cell-based
How it was run: (§2)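 Viability of N2a cells by MTT assay after 5 h and 24 h incubation with compound (10 μM; one comparator at 1 μM), scored as number of viable cells.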

[3] = biological target: Beta-secretase 1 (Mus musculus) (UniProt P56818); test: Inhibition of BACE1 in mouse N2a695 cells assessed as reduction in Abeta40 production at 5 uM pretreated with BACE IV for 1 hr and measured after 5 hrs by ELISA; format: cell-based
How it was run: (§3)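 N2a695 cells preincubated 1 h with DMSO or 0.5 μM BACE IV, then given fresh medium containing 5 μM compound. Aβ40 and Aβ42 measured by human Aβ ELISA as percent of DMSO or BACE IV-pretreated DMSO control. Duplicate or triplicate wells; average of three independent experiments.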

[4] = biological target: Beta-secretase 1 (Mus musculus) (UniProt P56818); test: Inhibition of BACE1 in mouse N2a695 cells assessed as reduction in Abeta42 production at 5 uM pretreated with BACE IV for 1 hr and measured after 5 hrs by ELISA; format: cell-based; how it was run: as §3
Homo sapiens [5] = species on record: Homo sapiens; test: Inhibition of Abl (unknown origin) assessed as residual activity at 10 uM relative to control
How it was run: (§4)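 Abl and Src kinase activity measured by an outside service with compounds at 10 μM; activity reported relative to control.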

[6] = Cytotoxicity against mouse N2a695 cells assessed as reduction in cell viability at 10 uM incubated for 5 hrs by MTT assay; format: cell-based; how it was run: as §2
[7] = biological target: Beta-secretase 1 (Mus musculus) (UniProt P56818); test: Inhibition of BACE1 in mouse N2a695 cells transfected with human APP-C99 assessed as reduction in Abeta42 production at 10 uM incubated for 5 hrs by ELISA; format: cell-based; how it was run: as §1
[8] = biological target: Beta-secretase 1 (Mus musculus) (UniProt P56818); test: Inhibition of BACE1 in mouse N2a695 cells transfected with human APP-FL assessed as reduction in Abeta42 production at 10 uM incubated for 5 hrs by ELISA; format: cell-based; how it was run: as §1
[9] = biological target: Proto-oncogene tyrosine-protein kinase Src (Homo sapiens) (UniProt P12931); test: Inhibition of Src (unknown origin) assessed as residual activity at 10 uM relative to control; how it was run: as §4
Chain of Proto-oncogene tyrosine-protein kinase Src (Homo sapiens) (P12931 2-536 limits assumed): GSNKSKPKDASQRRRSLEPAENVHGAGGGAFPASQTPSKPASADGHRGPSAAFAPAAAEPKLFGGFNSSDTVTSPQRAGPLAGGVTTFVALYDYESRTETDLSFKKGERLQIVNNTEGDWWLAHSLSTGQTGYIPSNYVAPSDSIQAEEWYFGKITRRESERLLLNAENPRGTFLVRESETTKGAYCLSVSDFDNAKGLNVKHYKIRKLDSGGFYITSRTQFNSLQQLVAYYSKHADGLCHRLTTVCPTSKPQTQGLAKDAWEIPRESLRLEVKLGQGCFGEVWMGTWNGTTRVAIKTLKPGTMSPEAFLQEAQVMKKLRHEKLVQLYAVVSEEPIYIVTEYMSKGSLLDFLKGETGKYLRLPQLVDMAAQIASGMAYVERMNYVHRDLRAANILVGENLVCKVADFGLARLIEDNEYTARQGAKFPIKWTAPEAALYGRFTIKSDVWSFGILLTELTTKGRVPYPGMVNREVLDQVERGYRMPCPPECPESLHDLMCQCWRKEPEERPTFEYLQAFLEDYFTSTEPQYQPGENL

[10] = biological target: Beta-secretase 1 (Mus musculus) (UniProt P56818); test: Inhibition of BACE1 in mouse N2a695 cells assessed as reduction in Abeta40 production at 10 uM incubated for 5 hrs by ELISA relative to control; format: cell-based
[11] = biological target: Beta-secretase 1 (Mus musculus) (UniProt P56818); test: Inhibition of BACE1 in mouse N2a695 cells assessed as reduction in Abeta42 production at 10 uM incubated for 5 hrs by ELISA relative to control; format: cell-based
How it was run: (§5)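 N2a695 cells treated with compound (10 μM, or 20 μM for reference compound). Aβ42 in cell supernatant measured by human Aβ ELISA.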

[12] = biological target: Beta-secretase 1 (Mus musculus) (UniProt P56818); test: Inhibition of BACE1 in mouse N2a695 cells assessed as reduction in Abeta40 production transfected with human APP-FL at 10 uM incubated for 5 hrs by ELISA; format: cell-based; how it was run: as §1
[13] = biological target: Beta-secretase 1 (Mus musculus) (UniProt P56818); test: Inhibition of BACE1 in mouse N2a695 cells assessed as reduction in Abeta40 production at 10 uM incubated for 6 hrs by ELISA; format: cell-based
[14] = biological target: Proto-oncogene tyrosine-protein kinase Src (Homo sapiens) (UniProt P12931); test: Inhibition of Src (unknown origin) assessed as residual activity at 1 uM relative to control
[15] = Cytotoxicity against mouse N2a695 cells assessed as reduction in cell viability at 1 uM incubated for 5 and 24 hrs by MTT assay; format: cell-based; how it was run: as §2
Homo sapiens [16] = species on record: Homo sapiens; test: Inhibition of Abl (unknown origin) assessed as residual activity at 1 uM relative to control
Mus musculus = species on record: Mus musculus; test: Inhibition of Abeta42 production in mouse N2a695 cells at 20 uM incubated for 5 hrs by ELISA; format: functional, cell-based; how it was run: as §5
[17] = biological target: Beta-secretase 1 (Mus musculus) (UniProt P56818); test: Inhibition of BACE1 in mouse N2a695 cells assessed as reduction in Abeta40 production at 20 uM incubated for 5 hrs by ELISA; format: cell-based

Chain of Beta-secretase 1 (Mus musculus) (P56818 whole entry): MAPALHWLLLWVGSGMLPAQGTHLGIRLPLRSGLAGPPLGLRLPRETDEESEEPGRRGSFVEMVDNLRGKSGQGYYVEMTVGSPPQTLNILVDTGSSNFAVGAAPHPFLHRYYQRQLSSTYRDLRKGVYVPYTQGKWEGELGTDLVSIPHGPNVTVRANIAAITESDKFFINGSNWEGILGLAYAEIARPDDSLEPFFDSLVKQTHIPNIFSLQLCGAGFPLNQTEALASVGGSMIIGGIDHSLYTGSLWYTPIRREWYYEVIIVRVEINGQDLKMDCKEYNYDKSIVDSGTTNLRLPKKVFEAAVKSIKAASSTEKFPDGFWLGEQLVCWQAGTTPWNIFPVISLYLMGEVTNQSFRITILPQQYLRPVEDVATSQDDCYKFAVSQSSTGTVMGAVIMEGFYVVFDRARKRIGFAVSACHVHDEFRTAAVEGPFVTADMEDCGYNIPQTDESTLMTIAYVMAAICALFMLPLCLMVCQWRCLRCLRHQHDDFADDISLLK

Row | Activity (Homo sapiens [5]) | Activity [9] | inhibition [10] | inhibition [11] | inhibition [13] | Structure (SMILES) | Activity [2] | Activity [6] | other results
1 | 0% | 8% | > 50% | > 50% | Active | Cn1c(=O)c(-c2c(Cl)cc(NC(=O)OC(C)(C)C)cc2Cl)cc2cnc(N3CCN(c4ccncc4)CC3)nc21 | Non-Toxic | Non-Toxic | inhibition [1]: inactive; inhibition [3]: Active; inhibition [4]: Active; inhibition [7]: Active; inhibition [8]: Active; inhibition [12]: Active
2 | – | – | – | – | Active | Cl.Cn1c(=O)c(-c2c(Cl)cccc2Cl)cc2cnc(N3CCN(C4CCNCC4)CC3)nc21 | Non-Toxic | Non-Toxic | –
3 | 20.8% | 10.5% | > 50% | > 50% | Active | CN1CCC(N2CCN(c3ncc4cc(-c5c(Cl)cccc5Cl)c(=O)n(C)c4n3)CC2)CC1 | Non-Toxic | Non-Toxic | –
4 | 8.5% | 10.4% | > 50% | > 50% | Active | CN1CCC(N2CCN(c3ncc4cc(-c5c(Cl)cc(NC(=O)OC(C)(C)C)cc5Cl)c(=O)n(C)c4n3)CC2)CC1 | Toxic | Non-Toxic | –
5 | – | – | – | – | – | CSc1cccc(Nc2ncc3cc(-c4c(Cl)cccc4Cl)c(=O)n(C)c3n2)c1 | – | – | Activity [14]: 99.5%; Activity [15]: Non-Toxic; Activity (Homo sapiens [16]): 99.7%
6 | – | – | – | – | – | Cn1c(=O)c(-c2c(Cl)cccc2Cl)cc2cnc(N3CCNCC3)nc21 | Non-Toxic | Non-Toxic | inhibition [1]: inactive; inhibition [3]: Active; inhibition (Mus musculus): Active; inhibition [4]: Active; inhibition [7]: Active; inhibition [8]: Active; inhibition [12]: Active; inhibition [17]: Active
7 | – | – | – | – | Active | Cn1c(=O)c(-c2c(Cl)cccc2Cl)cc2cnc(N3CCC(N4CCCCC4)CC3)nc21 | Non-Toxic | Non-Toxic | –
8 | – | – | – | – | Active | CN1CCN(c2ncc3cc(-c4cc(Cl)cc(Cl)c4)c(=O)n(C)c3n2)CC1 | Non-Toxic | Non-Toxic | –
9 | – | – | – | – | Active | Cc1ccc(NC(=O)c2ccc(CN3CCN(C)CC3)cc2)cc1Nc1nccc(-c2cccnc2)n1 | – | – | –
10 | 3.2% | 8.9% | > 50% | > 50% | Active | CN1CCC(N2CCN(c3ncc4cc(-c5c(Cl)cc(NC(=O)C(C)(C)C)cc5Cl)c(=O)n(C)c4n3)CC2)CC1 | Non-Toxic | Non-Toxic | inhibition [1]: inactive; inhibition [3]: Active; inhibition [4]: Active; inhibition [7]: Active; inhibition [8]: Active; inhibition [12]: Active
11 | – | – | – | – | Active | CN1CCN(c2ncc3cc(-c4c(Cl)cc(NC(=O)C(C)(C)C)cc4Cl)c(=O)n(C)c3n2)CC1 | Non-Toxic | Non-Toxic | –
12 | – | – | – | – | Active | Cn1c(=O)c(-c2c(Cl)cccc2Cl)cc2cnc(N3CCN(Cc4ccccc4)CC3)nc21 | Toxic | Non-Toxic | –

Source: ChEMBL document CHEMBL4304833, “Development of Kinase Inactive PD173955 Analogues for Reducing Production of Aβ Peptides” (ACS Med Chem Lett, 2019)
